The values below come from PMC7658073 (Clinical Pharmacokinetics, 2020).

SMILES strings stand for the structures. Bounds are passed on as bounds.

The nature of data set [1]: Phase I DDI study with digoxin. The following applies: with digoxin 0.375 mg QD vs vericiguat 10 mg alone, fed. Type of data set: in vivo, human.
A short description of data set [2]: Phase I DDI study with aspirin. To be noted: with aspirin 500 mg vs vericiguat 15 mg SD alone, fasting. Type of data set: in vivo, human.
A short description of data set [3]: Phase I DDI study with sildenafil. Type of data set: in vivo, human.
Data set [4] deals with T1, OATP1B1 (Homo sapiens, UniProt Q9Y6L6).
T1 sequence (Q9Y6L6 1-691): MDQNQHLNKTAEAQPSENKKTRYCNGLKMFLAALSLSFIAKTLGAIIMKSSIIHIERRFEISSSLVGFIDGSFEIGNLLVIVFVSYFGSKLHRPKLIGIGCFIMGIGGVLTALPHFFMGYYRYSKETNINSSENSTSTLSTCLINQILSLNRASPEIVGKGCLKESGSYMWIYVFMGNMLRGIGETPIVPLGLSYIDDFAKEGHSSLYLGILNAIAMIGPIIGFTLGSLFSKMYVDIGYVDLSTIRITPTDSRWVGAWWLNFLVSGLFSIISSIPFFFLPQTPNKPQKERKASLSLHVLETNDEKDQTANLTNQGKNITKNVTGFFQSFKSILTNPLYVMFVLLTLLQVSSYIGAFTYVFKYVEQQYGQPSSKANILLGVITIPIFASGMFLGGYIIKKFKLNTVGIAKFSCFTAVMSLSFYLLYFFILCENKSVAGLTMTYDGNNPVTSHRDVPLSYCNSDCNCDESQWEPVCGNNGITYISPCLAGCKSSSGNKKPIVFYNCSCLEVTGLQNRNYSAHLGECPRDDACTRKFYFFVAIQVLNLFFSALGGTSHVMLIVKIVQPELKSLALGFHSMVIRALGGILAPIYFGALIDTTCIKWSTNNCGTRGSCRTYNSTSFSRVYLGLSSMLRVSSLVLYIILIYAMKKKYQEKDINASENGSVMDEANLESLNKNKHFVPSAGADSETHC
The experiment in a line: Substrate properties towards OATP1B1. The format is in vitro ADME.

Data set [5] concerns the target T1, OATP1B1. The experiment in a line: Inhibitory potency towards OATP1B1. Type of data set: in vitro ADME.
Data set [6] addresses T2, OATP1B3 (Homo sapiens, UniProt Q9NPD5).
T2 sequence (Q9NPD5 1-702): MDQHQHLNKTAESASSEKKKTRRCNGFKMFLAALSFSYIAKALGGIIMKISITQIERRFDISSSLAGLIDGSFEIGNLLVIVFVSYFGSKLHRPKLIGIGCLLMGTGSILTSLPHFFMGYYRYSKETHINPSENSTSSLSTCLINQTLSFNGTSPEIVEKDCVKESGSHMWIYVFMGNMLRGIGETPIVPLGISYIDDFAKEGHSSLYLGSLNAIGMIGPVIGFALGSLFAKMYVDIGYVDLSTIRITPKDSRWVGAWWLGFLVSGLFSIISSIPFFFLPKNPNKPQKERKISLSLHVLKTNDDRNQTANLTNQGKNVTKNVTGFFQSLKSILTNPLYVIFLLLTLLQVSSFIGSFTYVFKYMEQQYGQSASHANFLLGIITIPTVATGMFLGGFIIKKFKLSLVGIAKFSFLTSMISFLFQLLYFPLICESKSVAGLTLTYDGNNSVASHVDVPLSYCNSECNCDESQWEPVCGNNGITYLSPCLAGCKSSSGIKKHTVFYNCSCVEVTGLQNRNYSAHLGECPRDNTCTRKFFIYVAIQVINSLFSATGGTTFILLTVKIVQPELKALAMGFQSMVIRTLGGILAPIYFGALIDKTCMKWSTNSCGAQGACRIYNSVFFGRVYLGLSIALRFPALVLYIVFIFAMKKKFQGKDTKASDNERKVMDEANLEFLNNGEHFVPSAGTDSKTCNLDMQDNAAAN
The data set is described as follows: Inhibitory potency towards OATP1B3. Type of data set: in vitro ADME.

Data set [7] in a line: All phase I studies in healthy volunteers. The format is in vivo, human. In a few lines:
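Healthy male volunteers, excluding regular medication, interacting foods/beverages or supplements, and non-adherence to smoking rules. All study drugs given orally. Tolerability recorded as treatment-emergent adverse events. Non-compartmental PK: AUC0–∞ by linear-log trapezoid plus extrapolation from the terminal log-linear slope; Cmax and trough read directly. Log-transformed parameters compared by ANOVA to give geometric mean ratios with 90% CIs.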

The conditions of data set [8]: cited from earlier work.
[9] abbreviates: with sildenafil 100 mg vs without, vericiguat 10 mg QD, fed.

As usually defined, the IC50 is the concentration that inhibits the measured activity by half. For the molecule `COC(=O)Nc1c(N)nc(-c2nn(Cc3ccccc3F)c3ncc(F)cc23)nc1N` [Vericiguat], in data set [1], the “AUC of vericiguat, point estimate of treatment ratio” value is reported as 0.980 and the “Cmax of vericiguat, point estimate of treatment ratio” value is on record as 1.009. In addition, in data set [2], the “AUC of vericiguat, point estimate of treatment ratio” value is given as 0.949 and the “Cmax of vericiguat, point estimate of treatment ratio” value is listed as 0.933. For the same molecule, in data set [3] (co-administration with sildenafil 50 mg), the “Decrease in vericiguat exposure (differences in PK parameters)” value is “less than 9%”. Also, in data set [3] (setting [9]), the “AUC0–24,md of vericiguat, point estimate of treatment ratio” value is 0.993 and the “Cmax,md of vericiguat, point estimate of treatment ratio” value was 0.970. Also, the “Substrate of OATP1B1” value in data set [4] is reported as “not a substrate”. For the same molecule, the half-maximal inhibitory concentration (IC50) in data set [5] was ~16 µM. The concentration for half-maximal inhibition (IC50) in data set [6] is ~30 µM. In addition, the “Changes in vericiguat exposure in the phase I DDI studies” value in data set [7] (all ten DDI studies) was ≤ 30%. In addition, the Tolerability entry in data set [7] (healthy volunteers, all phase I studies) is reported as “generally well tolerated”. For the same molecule, in data set [8], the “Permeability” value is recorded as “highly permeable” and the “Solubility” value is “low-soluble”.
